Assay results taken from the RNAGym collection of RNA variant scans (doi:10.1126/science.aae0568).
Variants at the floor of the assay were thinned out.

B1: tRNA (parent)
chain: GUUCCGUUGGCGUAAUGGUAACGCGUCUCCCUCCUAAGGAGAAGACUGCGGGUUCGAGUCCCGUACGGAACG

Variants of: B1
Test: yeast fitness relative to wild type (ratio to wild type); higher = fitter; tRNA-Arg(CCU), competitive growth, 37 C, YPD
Method in brief: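 A pool of Saccharomyces cerevisiae strains, each with a tRNA-Arg(CCU) gene variant at the native genomic locus, was competed in YPD at 37°C for 24 hours across six parallel replicates. The variants had been chemically synthesised at a 3% per-site mutation rate over 69 sites, and gene amplicons before and after competition were read by 100-nucleotide paired-end sequencing. Darwinian fitness relative to wild type rested on changes in genotype frequencies. Genotypes required ≥ 100 starting reads, and estimates < 0.5 were set to 0.5.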

| Variant | yeast fitness |
| --- | --- |
| GUUCCGUUGGCGUUAUGGUAACGCGUCUCCCUCGUAAGGAGAAGACUGCGGGUUCGAGUCGCGUACGGACCG [A14U C34G C61G A70C] | ≤ 0.5 |
| GUUCCGUUGGCGUUAUGGUAACGCGUCUCCCUCGUACGGAGAAGACUGCUGGUUCGAGUCCUGUACGGAACG [A14U C34G A37C G50U C62U] | ≤ 0.5 |
| GUUCCGUUGGCGUUAUGGUAACGCGUCUCUCUCCUAAGGAGAAGACUGCGGGUUCGAGUACCGUAUGGAACG [A14U C30U C60A C66U] | 0.618 |
| GUUCCGUUGGCGUUAUGGUAACGCGUCUUCCUCCUAUGGAGAAGACUGCGGGUUCGAGUCCCGUAUGGAACG [A14U C29U A37U C66U] | ≤ 0.5 |
| GUUCCGUUGGCGUUAUGGUAACGCGUCUUCCUCCUAAGGAGAAGACUGCGGGUUUGAGUCCCGUACGGGACG [A14U C29U C55U A69G] | ≤ 0.5 |
| GUUCCGUUGGCGUUAUGGUAACGCGUCUCCGUCCUAAAGAGAAGACUGCGGGUUCGAGUCCCGUAUGGAACG [A14U C31G G38A C66U] | ≤ 0.5 |
| GUUCCGUUGGCGUUAUGGUAACGCGUCUCCCUCCUAAGCAGAAGACUGCGGGUUGGAGUCCAGUACGGAACG [A14U G39C C55G C62A] | ≤ 0.5 |
| GUUCCGUUGGCGUUAUCGUAACGAGUCUCGCUCCUAAGGAGAAGACUGCGGGUUCGGGUCCCGUACGGAACG [A14U G17C C24A C30G A57G] | ≤ 0.5 |
| GUUCCGUUGGCGUUAUGGUAACCCGUCUCCCUCCUAAGGAGAAGACUGCGGGUUAGAGUCCCGUACGGAACG [A14U G23C C55A] | 0.559 |
| GUUCCGUUGGCGUUAUGGUAACGCGUCUCCCUCGUAAGGAGACGACUGCGGGUUCGAGUCCCGUACGGAUCG [A14U C34G A43C A70U] | ≤ 0.5 |
| GUUCCGUUGGCGUUAUGGUAACGCGUCUCCCUCCUAAGGAGAACACUGCGGAUUCGAGCCCCGGACGGAACG [A14U G44C G52A U59C U64G] | 0.646 |
| GUUCCGUUGGCGUUAUGGUAACGCAUCUCCCUCCUAAGGAGAAGACUGCGGGUUCGAGUCUCGUACGGAACG [A14U G25A C61U] | 0.649 |
| GUUCCGUUGGCGUUAUGGUAACGCGUCUCCCUCCUAAGGAGAACACUGCGAGUUCGAGUCCCGUACGGAUCG [A14U G44C G51A A70U] | 0.596 |
| GUUCCGUUGGCGUUAUGGUAACGCGUCUUCCGCCUAAGGAGAAGACUGCGGGUUCGUGUCCCGUACGGAACG [A14U C29U U32G A57U] | ≤ 0.5 |
| GUUCCGUUGGCGUUAUGGUAACGCGUCUCCUUCCUAAGGAGAAGACUGCGGGUUUGAGUCCCGUACGAAACG [A14U C31U C55U G68A] | 0.618 |
| GUUCCGUUGGCGUUAUGGUAACGCGUCUCCCUCCUAAGGAGAAGACUGAGGGUUCGGGUCCCGUACGGAACG [A14U C49A A57G] | 0.542 |
| GUUCCGUUGGCGUUAUGGUAACGCCUCUCCCUCCUAAGCAGAAGACUGCGGGUGCGAGUCCCGUUCGGAACG [A14U G25C G39C U54G A65U] | ≤ 0.5 |
| GUUCCGUUGGCGUUAUGGUAACGCGUCUCCCUCCUAAGGAGAACACUGCGAGUUCGAGUCCCAUACGGAUCG [A14U G44C G51A G63A A70U] | ≤ 0.5 |
| GUUCCGUUGGCGUUAUGGUAACGCGUCUCACUCCUAAAGAGAAGACUGCGGGUUAGAGUCCCGUCCGGAACG [A14U C30A G38A C55A A65C] | ≤ 0.5 |

| Variant | yeast fitness |
| --- | --- |
| GUUCCGUUGGCGUUAUGGUAACGCGUCUCCCUCGUAAGGAGAAGACUGCGGGUUCGAGUCCCGUACGGAACG [A14U C34G] | ≤ 0.5 |
| GUUCCGUUGGCGUUAUGGUAACGCGUCUCUCUCUUAAGGAGAAGUCUGCGGGUUCGAGUCCCGUACGGAACG [A14U C30U C34U A45U] | ≤ 0.5 |
| GUUCCGUUGGCGUUAUGCUAACGCGUCUCCCUCCUAAGGAGAAGACUGCGGGUUCGAGUCCCGUACGGUACG [A14U G18C A69U] | ≤ 0.5 |
| GUUCCGUUGGCGUUAUAGUAAUGCGUCUCCCUGCUAAGGAGAAGACUGCGGGUUCGAGUCCCGUACUGAACG [A14U G17A C22U C33G G67U] | 0.613 |
| GUUCCGUUGGCGUUAUGCUAACGCGUCUCCCUCUUAAGGAGAAGACUGCGGGUUCGAGUCCCGUACGGAACG [A14U G18C C34U] | ≤ 0.5 |
| GUUCCGUUGGCGUUAUGGUAACGCGUCUCCCUCCUAAGGAGAAGAAUGCGCGUUCGUGUCCCGGACGGAACG [A14U C46A G51C A57U U64G] | 0.584 |
| GUUCCGUUGGCGUUAUCGUAACGCGUCUCCCUCCUAAGGAGAAGACUGCGGGGUCGAGUCCCGUACGGAACG [A14U G17C U53G] | 0.603 |
| GUUCCGUUGGCGUUAUGGUAACCCGUCUGCCUCCUAAGGAGAAGACUGCGAGUUCUAGUCCCGUACGGAACG [A14U G23C C29G G51A G56U] | ≤ 0.5 |
| GUUCCGUUGGCGUUAUGGUAACGCGUCUCCCUCCUAAGGACAAGACUGCGGGUUCGAGACACGUAUGCAACG [A14U G41C U59A C61A C66U G68C] | ≤ 0.5 |
| GUUCCGUUGGCGUUAUGGUAACUCGUCUCCCUCCUAAGGAGAAGACUGCGGGUUCGAGUCCCGUACGGAACG [A14U G23U] | 0.59 |
| GUUCCGUUGGCGUUAUGGUAACGCGUCUCCCUCCUAAGGAGAAGAUUGCGGGUUCGAGUCCCGUACGGAACG [A14U C46U] | 0.664 |
| GUUCCGUUGGCGUUAUGGUAACGCGUCUCCCUCCUAAGGAGAAGAAUGCGGGUUCGAGUCCCGUACGGAACG [A14U C46A] | 0.599 |
| GUUCCGUUGGCGUUAUGAUAACGAGUCUCCCUCAUAAGGAGAAGACUGCGGGUUCGAGUCCCGUACGGAACG [A14U G18A C24A C34A] | 0.53 |
| GUUCCGUUGGCGUUAUGGUAACACGUCUCCCCCCUAAGGAGAAGACUGCGGGUUCGAGUCCCGUACGGAACG [A14U G23A U32C] | ≤ 0.5 |
| GUUCCGUUGGCGUUAUGGUAACGCGUCUCCCUGCUAGGGCGAAGACUGGGGGUUCGAGUCCCGUACCGAACG [A14U C33G A37G A40C C49G G67C] | ≤ 0.5 |
| GUUCCGUUGGCGUUAUGGUAACGCGUCUCCCUCCUAAGGAGAAGAGUGCGGGUUCGAGUCCCAUACGGAACG [A14U C46G G63A] | 0.53 |
| GUUCCGUUGGCGUUAUAGUAACGCGUCUCCCUCCUAAGGAGAAGUCUGCGGGUUCGACUCCCGUACGGAACG [A14U G17A A45U G58C] | ≤ 0.5 |
| GUUCCGUUGGCGUUAUGCUAACGCGUCUCCCUCCUAAGCAGAAGACUGGGGGUUCGAGUCUCGUACGGAACG [A14U G18C G39C C49G C61U] | ≤ 0.5 |
| GUUCCGUUGGCGUUAUGGUAACGCGUCUCCCUCCUAAGGAGAAGACUGCGGGUUAGAGUCCCGUCCGGAACG [A14U C55A A65C] | ≤ 0.5 |
